Compounds with a hit are over-represented: about 2.1% of the library has one in this group of screens.
m5-HT2A agonist: mouse Htr2a agonists via beta-arrestin recruitment, primary screen, cell-based, luminescence | 5-hydroxytryptamine receptor 2A (Mus musculus), P35363 | CHO-K1 mHTR2A beta-arrestin complementation; percent of 30 µM serotonin response | activation, % at 7.6 µM | 0.66% of 360,000 active;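 active = activation above a run cutoff, the mean activation of all tested compounds plus 3 SD, cut at about 14% in these data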;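 note: 0% = plate median of compound wells and 100% = 30 µM serotonin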
CXCR6 block: CXCR6 receptor inhibitors, primary screen, cell-based, beta-arrestin, luminescence, CHO-K1 PathHunter, 1536-well; inhibition, % at 20 µM; C-X-C chemokine receptor type 6 (Homo sapiens), O00574; 0.36% of 360,000 active; in the data active = inhibition above about 34%, passing the limit was not always enough;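 note: antagonist mode with CXCL16 agonist at 10 nM final; 0% = 10 nM CXCL16 with DMSO and 100% = unstimulated wells without agonist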
EBI2 block: EBI2 receptor antagonists, beta-arrestin recruitment, primary screen, cell-based, luminescence, 7a,25-OHC stimulation, uHTS. 7a,25-OHC stimulated. 0.81% of 360,000 active. AID 651636, 2012. G-protein coupled receptor 183 (Homo sapiens), P32249. inhibition, % at 5 µM; in the data active = inhibition above about 38%;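 note: enzyme fragment complementation signal reports receptor beta-arrestin coupling in cells; 0% = agonist plus DMSO wells and 100% = wells without agonist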
APJ antag: antagonists of human apelin receptor APJ, primary screen, CHO-K1 cells, beta-arrestin complementation, luminescence; 0.32% of 330,000 active; inhibition, % at 20 µM; P35414;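 active = inhibition above about 40% at 20 µM, limit read from the data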;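 note: cells challenged with 10 nM apelin-13 agonist together with compound; plate controls were apelin-13 plus DMSO wells for no effect and DMSO wells lacking apelin-13 for full effect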
APJ agonist: agonists of human apelin receptor APJ, primary screen, CHO-K1 cells, PathHunter beta-arrestin, luminescence. 0% DMSO wells, 100% apelin. activation, % at 20 µM. 0.11% of 330,000 active. AID 2520, 2010;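 active = activation more than six SD over the plate average, tested at 20 µM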;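 note: 0% = DMSO alone and 100% = apelin-13 at 10 nM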
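Test system – PathHunter CHO-K1 APJ (AGTRL-1) beta-arrestin reporter cells · Input – 1000 cells/well · Compound – single test compound dose, 20 µM final, 1% DMSO · Times – compound stimulation 90 min at 25 °C, detection 60 min · Technique – beta-gal luminescence · Read-out basis – APJ–arrestin association signal · Control set – negative DMSO alone, positive Apelin-13 at 10 nM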
CCR6 antag: CCR6 receptor antagonists, primary screen, cell-based, CHO-K1, luminescence, beta-arrestin, uHTS; inhibition, % at 20 µM; C-C chemokine receptor type 6 (Homo sapiens), P51684; AID 493098, 2011; 0.49% of 340,000 active; CHO-K1 CCR6 PathHunter beta-arrestin, CCL20-stimulated;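 active = compounds whose inhibition of the agonist-driven luminescence signal at 20 µM reaches about 50%, limit read from the data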;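 note: cells stimulated with CCL20 at 14 nM final; plate controls were DMSO with CCL20 for no effect and DMSO without agonist for full effect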
MOR ag counter: OPRM1 agonists via beta-arrestin recruitment, confirmation, counter-screen for mouse HTR2A agonist project, cell-based, luminescence, single concentration; U2OS OPRM1 beta-arrestin PathHunter; DMSO 0%, DAMGO 9.3 µM 100%; shares compounds with m5-HT2A agonist; 5.3% of 2,300 active; activation, % at 9.3 µM;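 active = mean activation above the mean of DMSO-only wells plus 3 SD, cut at about 0.5% in these data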
Target sequence (P35372 whole entry, looked up): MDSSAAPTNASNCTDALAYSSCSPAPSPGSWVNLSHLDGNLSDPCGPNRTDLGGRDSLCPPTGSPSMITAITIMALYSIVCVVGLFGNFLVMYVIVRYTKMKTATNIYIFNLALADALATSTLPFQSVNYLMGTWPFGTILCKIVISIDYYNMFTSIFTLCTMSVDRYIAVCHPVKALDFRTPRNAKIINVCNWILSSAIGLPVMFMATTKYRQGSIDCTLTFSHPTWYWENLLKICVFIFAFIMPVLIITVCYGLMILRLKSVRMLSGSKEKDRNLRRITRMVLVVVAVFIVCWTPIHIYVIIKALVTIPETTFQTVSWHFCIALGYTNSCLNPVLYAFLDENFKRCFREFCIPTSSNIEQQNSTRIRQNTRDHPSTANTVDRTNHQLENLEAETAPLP
m5-HT2A ag conf: mouse HTR2A agonists, beta-arrestin recruitment, confirmation, cell-based, luminescence, CHO-K1 PathHunter, triplicate. AID 624381, 2012. 19% of 2,300 active. DMSO 0%, 30 µM serotonin 100%. activation, % at 7.6 µM. shares compounds with m5-HT2A agonist;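 active = mean activation across triplicates above the hit threshold derived in the original primary screen, cut at about 15% in these data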
Active calls of the source: *; . = not tested or not shown.

SMILES | m5-HT2A agonist | CXCR6 block | EBI2 block | APJ antag | APJ agonist | CCR6 antag | MOR ag counter | m5-HT2A ag conf
CN1CCN(c2nc3ccccc3o2)CC1 | -0.1 | -5.5 | -0.6 | -10.7 | -4.7 | -0.8 | . | .
O=C(/C=C/c1ccccc1)c1c(O)n(CCc2ccccc2)c(=O)[nH]c1=O | 15.5* | 0.9 | 0.9 | 2.3 | 3.6 | 9.4 | -0.6 | 1.3
O=C(NN=Cc1ccc(N(CCCl)CCCl)cc1)c1cc(=O)[nH]c(=O)[nH]1 | 18.4* | -10.2 | 4.7 | . | . | 0.6 | -0.8 | -1.9
CN(C)CCN(C(=O)COc1ccc(Cl)cc1)c1nc2cc3c(cc2s1)OCO3 | 1.1 | 6.9 | -0.7 | 12.6 | -7.2 | 13.4 | . | .
Cc1ccc(CC(=O)N2CCN(Cc3ccccc3)CC2)cc1 | 3.9 | -4.6 | 10.2 | 3.8 | -4.4 | 11.8 | . | .
Clc1ccc2sc(C3CCNCC3)nc2c1 | 37.7* | 3.0 | -7.4 | -36.7 | -4.8 | 8.2 | -0.6 | 15.5*
CC(C)[C@@]1(NC(=O)[C@@H]2C[C@@H]3c4cccc5[nH]cc(c45)C[C@H]3N(C)C2)O[C@@]2(O)[C@@H]3CCCN3C(=O)[C@H](Cc3ccccc3)N2C1=O | 29.8* | 11.7 | -1.2 | 13.7 | -5.6 | 22.1 | -0.3 | 83.0*
CC(=O)NCC1=C(c2cccc3ccccc23)C[C@@H]2CC[C@H]1N2Cc1ccco1 | 0.4 | 2.9 | 4.7 | . | . | . | . | .
CC(=O)C1C(N2CC2)CC2C3CC=C4CC(O)CCC4(C)C3CCC21C (stereo not given) | 33.0* | 3.3 | 18.4 | . | . | -5.6 | -0.6 | 2.1
C[C@]12CC[C@H](O)CC1=CC(=O)C1C2CC[C@]2(C)C(=O)[C@H](O)CC12 (stereo not given in full) | 2.6 | 1.0 | 5.1 | 9.4 | -5.9 | 9.1 | . | .
Cc1cc(O)c2c(C)c(CC(=O)N3C[C@H]4C[C@@H](C3)c3cccc(=O)n3C4)c(=O)oc2c1 | 18.7* | 10.6 | 0.9 | 9.5 | -6.8 | 4.9 | -0.7 | -3.2
COC(=O)C1=C(c2cccc(C#N)c2)C[C@@H]2CC[C@H]1N2C(=O)N1CCCCC1 | -0.1 | -4.0 | -3.0 | -6.2 | -4.4 | 24.0 | . | .
COc1ccc2c3c1OC1C(=O)CC[C@@]4(O)[C@@H](C2)N(CC2CC2)CC[C@]314 (stereo not given in full) | -2.9 | 0.0 | 1.1 | 5.9 | -4.0 | 3.1 | . | .
CCOc1cccc(CNCCc2c(C)[nH]c3ccc(OC(F)(F)F)cc23)c1O | 26.8* | 5.8 | -7.2 | -19.5 | 12.9 | -1.3 | 1.2* | 22.4*
O=C(/C=C/c1ccc2c(c1)OCO2)c1c(O)n(CCc2ccccc2)c(=O)[nH]c1=O | 5.0 | 11.3 | -0.7 | 12.7 | -2.4 | 2.3 | . | .
CCCN1CC[C@@H]2c3cc(O)ccc3CC[C@@H]21 | 16.5* | -8.8 | -3.7 | 0.2 | 2.4 | 15.7 | -0.4 | 49.0*
Clc1cccc(N2CCNCC2)c1 | 24.7* | 3.0 | -3.7 | -3.4 | -4.1 | 16.2 | -0.7 | 6.7
O=C(NCNC(=O)NC1C(=O)NC(=O)N1CO)NC1C(=O)NC(=O)N1CO (stereo not given) | 16.7* | -9.2 | -6.4 | 0.2 | 2.1 | 17.8 | -0.2 | 0.9
CC[N+](CC)(CC)CC | -1.0 | -6.5 | -4.8 | 3.9 | -4.3 | 11.5 | . | .
Cc1[nH]c2ccc(OC(F)(F)F)cc2c1CCNCc1cccc([N+](=O)[O-])c1 | -4.8 | 1.2 | 4.0 | 1.9 | -3.2 | 15.9 | . | .
Oc1ccc(C2=CCNCC2)cc1O | 35.7* | 2.5 | -17.6 | -71.3 | 5.7 | 2.5 | -0.4 | 117.2*
CC1[C@H]2Cc3ccc(O)cc3[C@]1(C)CCN2CCc1ccccc1 (stereo not given in full) | -1.3 | -5.0 | -4.0 | -2.2 | -3.3 | 8.8 | . | .
CCC(C)NC(=O)CCC(=O)OC1O[C@H]2OC3(C)CC[C@H]4[C@H](C)CCC(C1C)C24OO3 (stereo not given in full) | -3.9 | -13.7 | -21.3 | . | . | -17.7 | . | .
CCC(C)N1CCN(C(=O)Cc2ccccc2)CC1 (stereo not given) | 20.1* | 4.3 | -5.9 | 0.9 | -2.9 | 14.6 | -0.4 | 3.5
c1ccc2oc(N3CCNCC3)nc2c1 | 29.4* | 0.0 | -1.0 | -8.1 | -2.5 | -1.6 | -0.5 | 10.9
SMILES | m5-HT2A agonist | CXCR6 block | EBI2 block | APJ antag | APJ agonist | CCR6 antag | MOR ag counter | m5-HT2A ag conf
COP(=O)(OC)C1(Nc2ccc(C)cc2)CCCCC1 | 15.4* | 7.8 | -8.8 | 17.3 | -2.6 | 21.6 | -0.6 | -3.2
O=C(Cc1ccc(Br)cc1)N1CCN(Cc2ccccc2)CC1 | 21.4* | -5.4 | 17.2 | 14.2 | -3.1 | 0.9 | -0.8 | 3.7
CCC(C)C1NC(=O)C(NC(=O)C(CC(C)C)N(C)C(=O)C2CCCN2C(=O)C(C)O)C(C)OC(=O)C(Cc2ccc(OC)cc2)N(C)C(=O)C2CCCN2C(=O)C(CC(C)C)NC(=O)[C@H](C)C(=O)[C@H](C(C)C)OC(=O)CC1O (stereo not given in full) | -0.1 | 15.5 | 16.9 | . | . | 16.5 | . | .
CCC1(CC)C(=O)NC(=O)N(c2ccccc2)C1=O | -2.9 | -1.0 | 1.3 | . | . | -3.1 | . | .
COC(=O)C1=C(c2ccc(OC(F)(F)F)cc2)C[C@@H]2CC[C@H]1N2C(=O)NC1CCCCC1 | -9.1 | 4.5 | 16.6 | -15.2 | -5.4 | 14.5 | . | .
CCC(C)C(NC(=O)CCCNC(=O)CCC(=O)OC1O[C@H]2OC3(C)CC[C@H]4[C@H](C)CCC(C1C)C24OO3)C(=O)O (stereo not given in full) | 20.6* | -29.3 | -19.4 | -39.6 | 11.9 | . | 0.6* | -3.9

Source: PubChem
